Screens from PubChem BioAssay.
RGS4 act: RGS4 potentiators or activators, primary screen, cell-based, HEK293 M3R inducible RGS4, calcium flux | B-score at 10 µM | carbachol calcium flux Fluo4; hits give low values | hit rate 0.92% among 310,000;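 active = B-score of the integrated calcium signal more than 4 SD below the library mean, with starting fluorescence not abnormally high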;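 also: negative B-score means reduced calcium response which marks RGS4 activation or potentiation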
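Also added: carbachol at ECmax as muscarinic agonist stimulus; Assay system: HEK293 cells with stable M3R and inducible RGS4; Timing: overnight RGS4 induction, 30 min dye load 37 °C, 20 min compound RT; Measured by: Fluo4-AM (2 µM) calcium-flux fluorescence, kinetic read.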
MrgX1 allo act: positive allosteric modulators of MrgX1, primary screen, HEK293 cells, Fluo-4 calcium flux. Mas-related G-protein coupled receptor member X1 (Homo sapiens), Q96LB2. FDSS; hits give high values. B-score at 10 µM. hit rate 0.63% among 310,000;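 active = plate-corrected calcium response at least 3 library SD above typical, normal starting fluorescence, not activating the receptor alone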;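 also: compound read alongside a low EC10 to EC30 dose of BAM8-22 agonist; peak minus trough fluorescence over baseline measured at the second addition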
Target sequence (Q96LB2 whole entry, looked up): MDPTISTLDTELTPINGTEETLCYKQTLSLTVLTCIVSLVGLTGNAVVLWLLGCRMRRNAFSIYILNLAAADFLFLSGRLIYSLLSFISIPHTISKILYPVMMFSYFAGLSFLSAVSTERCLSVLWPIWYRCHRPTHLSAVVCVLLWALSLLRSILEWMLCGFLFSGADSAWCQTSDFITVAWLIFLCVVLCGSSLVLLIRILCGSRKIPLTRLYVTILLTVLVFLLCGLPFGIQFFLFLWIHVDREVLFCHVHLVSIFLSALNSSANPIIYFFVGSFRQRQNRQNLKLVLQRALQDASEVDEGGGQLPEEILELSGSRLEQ
RGS4 block: RGS4 inhibitors, primary screen, cell-based, HEK293 M3R inducible RGS4, calcium flux | B-score at 10 µM | hit rate 0.45% among 310,000 | Regulator of G-protein signaling 4 (Homo sapiens), P49798 | Fluo-4 calcium flux; hits give high values; triggered by carbachol at its EC20;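 active = B-score, a plate-corrected calcium signal, over three deviations above library mean, with baseline fluorescence within five deviations of library mean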;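 also: RGS4 expression induced by doxycycline in cells with stable M3 receptor; B-score is computed from the integrated fluorescence ratio over baseline after carbachol; higher B-score means a larger calcium signal and so more RGS4 inhibition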
Target sequence (P49798 whole entry, looked up): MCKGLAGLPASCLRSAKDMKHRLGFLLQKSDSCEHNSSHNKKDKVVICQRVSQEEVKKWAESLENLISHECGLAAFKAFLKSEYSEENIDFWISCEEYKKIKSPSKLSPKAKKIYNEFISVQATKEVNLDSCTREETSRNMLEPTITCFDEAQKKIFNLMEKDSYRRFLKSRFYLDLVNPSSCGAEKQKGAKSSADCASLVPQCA
MrgX1 antag: antagonists of human MrgX1 receptor, primary screen, HEK293 cells, Fluo-4 calcium flux; BAM8-22 antagonism; hits give low values; B-score at 10 µM; hit rate 1.3% among 310,000; Mas-related G-protein coupled receptor member X1 (Homo sapiens), Q96LB2; AID 588676, 2011;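 active = calcium-response B-score plate-corrected more than 3 library SD below zero, starting fluorescence within 5 deviations, no agonist response on first addition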;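 also: peak minus trough fluorescence over baseline after final BAM8-22 challenge near maximal dose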
MrgX1 ag: agonists of human MrgX1 receptor, primary screen, HEK293 cells, Fluo-4 calcium flux; Mas-related G-protein coupled receptor member X1 (Homo sapiens), Q96LB2; Fluo-4 calcium fluorescence, agonist mode; hits give high values; B-score at 10 µM; hit rate 0.44% among 310,000;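 active = calcium response B-score plate-corrected fluorescence ratio at least 3 library SD, with starting fluorescence B-score inside 5 SD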
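Material: HEK293 cells stably expressing human MrgX1 receptor | Quantity: 15,000 cells per well | Times: Cells plated overnight, dye loaded 0.5 h 37 °C, 0.5 h room temperature | Measured by: Kinetic Fluo-4 NW fluorescence of intracellular calcium | Control set: Positive and negative controls per plate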
RGS4 act valid: reduced carbachol calcium response, RGS4-induced M3R cells, confirmation, RGS4 activator project, cell-based, HEK293 M3R/RGS4 inducible, calcium flux, duplicate; AID 602282, 2012; carbachol calcium flux Fluo4; shares compounds with RGS4 act; inhibition, % at 10 µM; hit rate 89% among 1,100;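 active = inhibition above 3 SD of the buffer control wells, cut at about 41% in these data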;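 also: signal is the integrated peak-minus-minimum Fluo4 fluorescence over baseline ratio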
RGS4 act ctr: activity in cells without induced RGS4 expression. HEK293 M3R non-induced RGS4, Fluo4 calcium flux; after carbachol challenge at its EC90. AID 602283. hit rate 82% among 1,100. inhibition, % at 10 µM. shares compounds with RGS4 act;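 active = inhibition exceeding 3 SD of buffer-only control wells, cut at about 26% in these data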;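 also: percent drop in integrated peak-minus-baseline over baseline Fluo4 ratio after carbachol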
Hits are given with their value; n = inactive; x = not tested or not shown. Shown are actives, neighbours in structure and some others; about 3.5% of the full set was active somewhere.

SMILES	RGS4 act	MrgX1 allo act	RGS4 block	MrgX1 antag	MrgX1 ag	RGS4 act valid	RGS4 act ctr
Cc1cc(C(=O)NCCCN2CCCC2=O)cs1	n	n	n	n	n	x	x
N=c1c(S(=O)(=O)c2ccc(Cl)cc2)cc2c(=O)n3ccccc3nc2n1Cc1ccco1	n	n	n	n	n	x	x
CCc1nc2ccccc2c(C(=O)OCC(=O)Nc2cccc(S(=O)(=O)NC3=NCCCCC3)c2)c1C	-7.7	n	n	n	n	64	n
CNC(=S)N(CCO)Cc1cc2cc3c(cc2[nH]c1=O)OCCO3	n	n	n	n	n	x	x
CC1CCN(CC(=O)Nc2ccccc2-c2ccccc2)CC1	-9.1	n	n	n	n	92	61
Cc1cc(O)c(/C=N/OCc2ccc(Cl)cc2Cl)c(=O)o1	n	n	n	n	n	x	x
Cc1cccc(C(=O)N2CCNC(=O)C2CC(=O)Nc2cccc(Cl)c2)c1 (stereo not drawn)	n	n	n	n	n	x	x
CCCN(CCC)CCNC(=O)CN1C(=O)COc2ccc(S(=O)(=O)N3CCOCC3)cc21	n	n	n	n	n	x	x
O=C(CCC1CCCN(C(=O)c2ccoc2)C1)NCc1ccccc1F (stereo not drawn)	n	n	n	n	n	x	x
O=C1CCC(c2ccccc2)(C2CCN(Cc3ccccc3)CC2)C(=O)N1 (stereo not drawn)	-7.8	n	n	n	n	94	94
Cc1ccc(CN2CC(C(=O)N3CCN(c4ccccc4O)CC3)CC2=O)cc1 (stereo not drawn)	n	n	n	n	n	x	x
O=C(O)c1ccc(CNCc2ccc(Cl)cc2)cc1	n	n	n	n	n	x	x
CC1CCCCN1C(=O)c1cc2nc(-c3ccccc3)cc(-c3ccccc3)n2n1 (stereo not drawn)	-7.9	n	n	n	n	74	n
COc1c(C)cc(Br)cc1C(=O)Nc1cccc(-c2nc3ncccc3o2)c1	-8.3	n	n	n	n	94	74
CCN(C(=O)COC(=O)c1ccc2[nH]c3c(c2c1)CCCC3)C1CCS(=O)(=O)C1 (stereo not drawn)	n	n	n	n	n	x	x
O=C(CSc1ccc(Cl)cc1)Nc1cccc(-c2nc3ncccc3o2)c1	-8.7	n	n	n	n	92	92
Cc1ccc(Cl)cc1NC(=O)c1cc(S(=O)(=O)N2CCOCC2)cn1C	n	n	n	n	n	x	x
Fc1ccc(N2CCN(C3=Nc4cccc5cccc3c45)CC2)cc1	-13	n	n	n	n	94	74
CCCc1ccc(OCC(=O)O)cc1	n	n	n	n	n	x	x
CCOc1cccc(OCCCCN2CCCCC2)c1	-7.9	n	n	n	n	80	37
COc1ccc(C(=O)OC(C)C(=O)NC2CCCCC2C)cc1S(=O)(=O)N1CCOCC1 (stereo not drawn)	n	n	n	n	n	x	x
COc1nccc(Nc2ccccc2)c1C#N	x	n	x	n	n	x	x
O=C(NC(=S)NCCc1ccccc1)c1cccc(Cl)c1	n	n	n	n	n	x	x
O=C(CCNC(=O)Cn1ccc2ccccc2c1=O)NCCc1ccccc1Cl	n	n	n	n	n	x	x
Cc1ccc(O)c(C(=O)c2cnc(/N=C(\N)N(C)C)nc2)c1	-8.8	n	n	n	n	90	69
SMILES	RGS4 act	MrgX1 allo act	RGS4 block	MrgX1 antag	MrgX1 ag	RGS4 act valid	RGS4 act ctr
COn1c2c(c3c4nonc4ccc31)CCCC2	n	n	n	n	n	x	x
CN(CCOC(=O)C1c2ccccc2Oc2ccccc21)C(C)(C)C	-7.9	n	n	n	n	93	96
Clc1ccc(OCCCCCN2CCCC2)c(Br)c1	-8	n	n	n	n	89	84
COc1ccc(C=C2C(=O)c3ccccc3C2=O)cc1O	n	n	n	n	n	x	x
CCOc1ccc(-n2cc(-c3ccccc3)c3c(N4CCOCC4)ncnc32)cc1	-8.2	n	n	n	n	62	n
Nn1cnc2cc3ccccc3cc2c1=O	n	n	n	n	n	x	x
Cc1ccc(Cl)cc1N1CCN(C(=O)CCCn2c(=O)c3cccn3c3cccnc32)CC1	-7.9	n	n	n	n	84	50
CCOc1cc(/C=C/c2nc3cc(C)c(C)cc3s2)ccc1OCC(=O)N1CCOCC1	n	n	n	n	n	x	x
CCCCNC(=O)COC(=O)c1ccc(C)c(NC(=O)c2ccco2)c1	n	n	n	n	n	x	x
O=C(O)CS(=O)CC(=O)Nc1cccc(C(F)(F)F)c1 (stereo not drawn)	n	n	n	n	n	x	x
COC(=O)c1ccc(CN2CCC(CO)(Cc3ccccc3Cl)CC2)cc1	-7.8	n	n	n	n	92	60
CC1CCN(CCCCOc2ccccc2-c2ccccc2)CC1	-8.4	n	n	n	n	72	84
Cc1ccccc1N1CCN(CCCN2C(=O)CC(=C(c3ccccc3)c3ccccc3)C2=O)CC1	-8.4	n	n	n	n	90	43
O=C(CN1CCCCCC1)N1c2ccccc2Sc2ccccc21	-11	n	n	n	n	92	92
CCC(C(=O)Nc1ccc2[nH]ncc2c1)c1ccccc1 (stereo not drawn)	n	n	n	n	n	x	x
Nc1nc(Cl)cc(N2CCCC2)n1	n	n	n	n	n	x	x
CCOC(=O)Cn1nc(C)c2c1CCCC2=O	n	n	n	n	n	x	x
CC1Cc2ccccc2N1C(=O)COC(=O)c1c2c(nc3ccccc13)CCCCC2 (stereo not drawn)	-9	n	n	n	n	88	84
O=C1CCCN1CCCNCC(=O)N1c2ccccc2Sc2ccccc21	-9.4	n	n	n	n	85	55
CC(C)C(O)(C#CCN1CCCCCC1)c1ccccc1 (stereo not drawn)	-11	n	n	n	n	94	87
CC(C)C(=O)Nc1ccc(C(=O)NNC(=S)NC(=O)c2cccs2)cc1	n	n	n	n	n	x	x
COc1ccc(C(=O)NCCS(=O)(=O)NC2CCCC2)cc1	n	n	n	n	n	x	x
CN1CCCC(C#CC(O)(c2ccccc2)c2ccccc2)C1 (stereo not drawn)	-11	n	n	n	n	94	92
Nc1cc(Cl)ccc1Oc1ccc2ccccc2c1	n	n	n	n	n	x	x
CSc1ccc(CN2CCC(Oc3ccc(C(=O)N4CCCC4)cc3)CC2)cc1	-8.5	n	n	n	n	87	39
Cc1ccc(N/N=C(/Sc2nnnn2-c2ccccc2)C(=O)c2ccccc2)cc1	-16	n	n	n	n	n	n
CCOc1ccc(CCNC(=O)c2ccc(CS(=O)Cc3ccc(Cl)cc3)o2)cc1OCC (stereo not drawn)	n	n	n	n	n	x	x
